Activity calls are given as the source filed them. The rule behind the calls is not given here.
Columns and labels:
[1] = Apparent permeability in MDCK cells; conditions: dog
[2] = Drug absorption in human intestine
[3] = Protein binding in plasma (unknown origin)
[4] = Effective permeability across human intestinal membrane by Ussing chamber technique
[5] = Permeability in human Caco2 cells; conditions: Caco-2
Acetylcholinesterase = Acetylcholinesterase (Electrophorus electricus, UniProt O42275); assay: Inhibition of electric eel AChE using acetylthiocholine iodide as substrate preincubated for 20 mins followed by substrate addition measured after 5 mins by Ellman's method
Acetylcholinesterase, sequence (O42275 whole entry): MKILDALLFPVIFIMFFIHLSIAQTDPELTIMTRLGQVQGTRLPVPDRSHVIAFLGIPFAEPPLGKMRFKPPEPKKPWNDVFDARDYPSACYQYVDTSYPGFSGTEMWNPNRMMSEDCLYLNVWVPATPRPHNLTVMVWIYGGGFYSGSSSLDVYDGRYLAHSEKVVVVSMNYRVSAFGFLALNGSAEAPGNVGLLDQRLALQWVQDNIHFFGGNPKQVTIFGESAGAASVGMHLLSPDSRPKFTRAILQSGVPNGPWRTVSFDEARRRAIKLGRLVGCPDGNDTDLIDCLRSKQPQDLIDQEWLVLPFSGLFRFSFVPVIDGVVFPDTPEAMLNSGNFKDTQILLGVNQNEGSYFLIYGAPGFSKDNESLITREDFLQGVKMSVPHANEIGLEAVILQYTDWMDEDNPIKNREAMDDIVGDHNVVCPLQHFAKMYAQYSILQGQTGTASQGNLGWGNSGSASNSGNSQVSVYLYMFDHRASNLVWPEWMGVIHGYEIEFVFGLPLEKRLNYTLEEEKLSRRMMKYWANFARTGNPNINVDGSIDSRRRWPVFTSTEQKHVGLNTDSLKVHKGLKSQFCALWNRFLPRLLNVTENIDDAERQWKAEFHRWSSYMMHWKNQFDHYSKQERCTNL

[6] = target: T1, Amine oxidase [flavin-containing] B (Rattus norvegicus, UniProt P19643); assay: Inhibition of MAO-B in rat liver homogenate using [14C]-phenylethylamine as substrate preincubated for 30 mins followed by substrate addition measured after 4 mins by liquid scintillation counting analysis; type: tissue-based
T1 sequence (P19643 whole entry): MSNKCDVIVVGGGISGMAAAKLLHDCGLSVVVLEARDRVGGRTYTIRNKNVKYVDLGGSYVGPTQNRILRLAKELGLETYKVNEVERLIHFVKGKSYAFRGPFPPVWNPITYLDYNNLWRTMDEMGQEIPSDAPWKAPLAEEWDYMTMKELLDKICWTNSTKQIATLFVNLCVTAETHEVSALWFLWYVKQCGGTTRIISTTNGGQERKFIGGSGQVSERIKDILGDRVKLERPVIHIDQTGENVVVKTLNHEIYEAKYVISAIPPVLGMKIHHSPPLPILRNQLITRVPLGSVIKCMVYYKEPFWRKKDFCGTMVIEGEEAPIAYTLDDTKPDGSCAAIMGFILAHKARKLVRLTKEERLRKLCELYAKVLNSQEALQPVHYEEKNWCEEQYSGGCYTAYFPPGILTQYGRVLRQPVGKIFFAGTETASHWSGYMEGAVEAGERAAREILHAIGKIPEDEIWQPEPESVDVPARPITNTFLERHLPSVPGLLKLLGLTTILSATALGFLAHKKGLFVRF
In short: (§1)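 MAO source was rat liver homogenate. Enzyme pre-incubated 30 min with a range of inhibitor concentrations in 50 mM phosphate buffer, pH 7.4. Substrates: MAO A, 100 μM [14C]-5-HT (0.5 mCi/mmol), reaction 20 min; MAO B, 20 μM [14C]-PEA (2.5 mCi/mmol), reaction 4 min. Final volume 225 μl.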

[7] = target: T2, Amine oxidase [flavin-containing] A (Rattus norvegicus, UniProt P21396); assay: Inhibition of MAO-A in rat liver homogenate using [14C]-5HT as substrate preincubated for 30 mins followed by substrate addition measured after 20 mins by liquid scintillation counting analysis; type: tissue-based; in short: as §1
T2 sequence (P21396 whole entry): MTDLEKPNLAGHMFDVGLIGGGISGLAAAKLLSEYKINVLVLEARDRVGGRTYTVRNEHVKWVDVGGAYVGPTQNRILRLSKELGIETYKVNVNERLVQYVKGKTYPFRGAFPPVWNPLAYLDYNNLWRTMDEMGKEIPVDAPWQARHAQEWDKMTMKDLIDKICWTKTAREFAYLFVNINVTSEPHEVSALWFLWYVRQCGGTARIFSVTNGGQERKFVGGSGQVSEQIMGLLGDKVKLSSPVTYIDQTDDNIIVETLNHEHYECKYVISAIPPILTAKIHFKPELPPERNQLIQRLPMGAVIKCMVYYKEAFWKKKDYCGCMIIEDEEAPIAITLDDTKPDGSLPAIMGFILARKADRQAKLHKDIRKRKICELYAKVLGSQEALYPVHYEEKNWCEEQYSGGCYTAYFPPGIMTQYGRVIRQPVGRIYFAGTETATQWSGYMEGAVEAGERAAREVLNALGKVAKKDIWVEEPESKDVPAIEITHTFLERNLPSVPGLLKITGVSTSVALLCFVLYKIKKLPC

Cholinesterase = Cholinesterase (Equus caballus, UniProt P81908); assay: Inhibition of equine serum BuChE using butyrylthiocholine iodide as substrate preincubated for 20 mins followed by substrate addition measured after 25 mins by Ellman's method
Cholinesterase, sequence (P81908 whole entry): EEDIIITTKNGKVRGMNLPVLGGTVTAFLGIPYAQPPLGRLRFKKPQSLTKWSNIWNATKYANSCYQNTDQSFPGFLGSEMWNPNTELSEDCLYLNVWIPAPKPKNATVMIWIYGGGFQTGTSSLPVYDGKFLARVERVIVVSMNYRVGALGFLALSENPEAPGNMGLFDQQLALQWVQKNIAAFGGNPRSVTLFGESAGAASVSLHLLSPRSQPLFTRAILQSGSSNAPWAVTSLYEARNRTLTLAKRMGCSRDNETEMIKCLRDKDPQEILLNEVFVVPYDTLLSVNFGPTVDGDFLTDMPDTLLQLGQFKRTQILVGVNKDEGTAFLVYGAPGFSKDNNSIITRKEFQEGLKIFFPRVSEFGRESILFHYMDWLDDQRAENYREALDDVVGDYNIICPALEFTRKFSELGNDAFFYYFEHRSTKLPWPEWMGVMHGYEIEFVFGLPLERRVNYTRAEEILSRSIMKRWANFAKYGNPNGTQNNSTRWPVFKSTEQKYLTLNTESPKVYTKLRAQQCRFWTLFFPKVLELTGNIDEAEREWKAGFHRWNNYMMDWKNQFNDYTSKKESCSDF
In short: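 Ellman-type colorimetric assay in 0.1 M phosphate buffer pH 8.0 with 0.05 U/mL BuChE and 0.35 mM DTNB. Serial inhibitor dilutions pre-incubated with the mix for 20 min, then butyrylthiocholine iodide added (final 0.5 mM). […] At least three experiments in triplicate, mean ± SEM.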

[8] = Hepatotoxicity in human HepG2 cells assessed as cell viability at 3 uM by MTT assay relative to control; type: toxicity, cell-based; conditions: read-out: Activity
[9] = target: T1, Amine oxidase [flavin-containing] B; assay: Inhibition of MAO-B in rat liver homogenate; type: tissue-based
In short: (§2)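 Rat liver homogenate as the MAO source. The enzyme is pre-incubated 30 min with several inhibitor concentrations in 50 mM phosphate buffer, pH 7.4. […] Mean ± SEM of at least three experiments in quadruplicate.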

[10] = Metal chelating activity assessed as compound concentration required for copper complex formation after 5 mins by UV-Vis spectrometric analysis; type: physicochemical
In short: (§3)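 UV-Vis spectra (220-300 nm) recorded in distilled water at room temperature in 1 cm quartz cells. Ligand at 10 μM with increasing CuSO4, Fe2(SO4)3 or ZnSO4. Incubation times: Cu(II) 5 min, Zn(II) 1 h, Fe(III) overnight. Stoichiometry found by Job's method, plotting absorbance at 257 nm against ligand mole fraction.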

[11] = Metal chelating activity assessed as compound concentration required for ferric ion complex formation by UV-Vis spectrometric analysis; type: physicochemical; in short: as §3
[12] = target: Acetylcholinesterase (Electrophorus electricus) (UniProt O42275); assay: Mixed-type inhibition of electric eel AChE using acetylthiocholine iodide as substrate at 0.5 to 5 uM by Lineweaver-Burk plot analysis
Acetylcholinesterase (Electrophorus electricus), sequence (O42275 24-633 limits assumed): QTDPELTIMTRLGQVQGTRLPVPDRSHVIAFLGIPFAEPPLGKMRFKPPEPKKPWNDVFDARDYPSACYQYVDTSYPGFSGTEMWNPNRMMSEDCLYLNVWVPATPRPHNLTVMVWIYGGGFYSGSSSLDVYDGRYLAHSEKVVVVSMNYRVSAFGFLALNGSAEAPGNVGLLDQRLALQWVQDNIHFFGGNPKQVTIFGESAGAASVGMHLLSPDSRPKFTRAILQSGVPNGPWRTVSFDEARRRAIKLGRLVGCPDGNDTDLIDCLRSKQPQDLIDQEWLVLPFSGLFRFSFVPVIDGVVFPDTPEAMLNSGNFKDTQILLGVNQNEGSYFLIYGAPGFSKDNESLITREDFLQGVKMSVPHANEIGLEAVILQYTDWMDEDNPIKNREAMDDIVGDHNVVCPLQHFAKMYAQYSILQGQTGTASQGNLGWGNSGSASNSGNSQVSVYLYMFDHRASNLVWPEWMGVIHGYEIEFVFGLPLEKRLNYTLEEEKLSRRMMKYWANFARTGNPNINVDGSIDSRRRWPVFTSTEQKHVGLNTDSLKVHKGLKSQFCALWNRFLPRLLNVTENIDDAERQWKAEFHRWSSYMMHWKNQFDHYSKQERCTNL

[13] = Hepatotoxicity in human HepG2 cells assessed as cell viability at 10 uM by MTT assay relative to control; type: toxicity, cell-based; conditions: read-out: Activity
[14] = Metal chelating activity assessed as compound concentration required for zinc complex formation after 1 hr by UV-Vis spectrometric analysis; type: physicochemical; in short: as §3
[15] = target: T1, Amine oxidase [flavin-containing] B; assay: Inhibition of MAO-B in rat liver homogenate preincubated for 30 mins; type: tissue-based; in short: as §2
Mus musculus [16] = assay: Cognitive enhancing effect in C57BL/6J mouse assessed as reversal of scopolamine-induced long-term memory deficit by measuring increase in latency time during probe session at 35 mg/kg, iv administered 90 mins prior to scopolamine-challenge measured after 24 hrs by passive avoidance test; type: functional, organism-based; set-up: dose 35 mg/kg
[17] = target: T2, Amine oxidase [flavin-containing] A; assay: Inhibition of MAO-A in rat liver homogenate; type: tissue-based; in short: as §2
[18] = target: T2, Amine oxidase [flavin-containing] A; assay: Inhibition of MAO-A in rat liver homogenate preincubated for 30 mins; type: tissue-based; in short: as §2
[19] = Hepatotoxicity in human HepG2 cells assessed as cell viability at 1000 uM by MTT assay relative to control; type: toxicity, cell-based; conditions: read-out: Activity
[20] = Hepatotoxicity in human HepG2 cells assessed as cell viability at 30 uM by MTT assay relative to control; type: toxicity, cell-based; conditions: read-out: Activity
[21] = Hepatotoxicity in human HepG2 cells assessed as cell viability at 300 uM by MTT assay relative to control; type: toxicity, cell-based; conditions: read-out: Activity
[22] = Hepatotoxicity in human HepG2 cells assessed as cell viability at 1 uM by MTT assay relative to control; type: toxicity, cell-based; conditions: read-out: Activity
[23] = Hepatotoxicity in human HepG2 cells assessed as cell viability at 100 uM by MTT assay relative to control; type: toxicity, cell-based; conditions: read-out: Activity
[24] = target: T2, Amine oxidase [flavin-containing] A; assay: Irreversible inhibition of MAO-A in rat liver homogenate assessed as recovery of enzyme activity at 10 uM preincubated for 30 mins followed by centrifugation and washing with PBS buffer; type: tissue-based
In short: (§4)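 Enzyme pre-incubated 30 min at 37 °C with inhibitor: 10 μM (MAO A) or 20 μM (MAO B). […] Three cycles of washing in 50 mM phosphate buffer pH 7.4 and centrifugation at 25,000 g, 10 min, 4 °C. Protein measured by Bradford; activity then assayed by the radiometric method. Six independent experiments in triplicate; Kruskal-Wallis analysis.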

[25] = target: T1, Amine oxidase [flavin-containing] B; assay: Irreversible inhibition of MAO-B in rat liver homogenate assessed as recovery of enzyme activity at 20 uM preincubated for 30 mins followed by centrifugation and washing with PBS buffer; type: tissue-based; in short: as §4
Mus musculus [26] = assay: Cognitive enhancing effect in C57BL/6J mouse assessed as reversal of scopolamine-induced long-term memory deficit by measuring latency time during training session at 35 mg/kg, iv administered 90 mins prior to scopolamine-challenge measured after 24 hrs by passive avoidance test; type: functional, organism-based; set-up: dose 35 mg/kg
Mus musculus [27] = assay: Cognitive enhancing effect in C57BL/6J mouse assessed as reversal of scopolamine-induced long-term memory deficit by measuring increase in latency time during probe session at 1 mg/kg, iv administered 90 mins prior to scopolamine-challenge measured after 24 hrs by passive avoidance test; type: functional, organism-based; set-up: dose 1 mg/kg
Mus musculus [28] = assay: Cognitive enhancing effect in C57BL/6J mouse assessed as reversal of scopolamine-induced long-term memory deficit by measuring latency time during training session at 1 mg/kg, iv administered 90 mins prior to scopolamine-challenge measured after 24 hrs by passive avoidance test; type: functional, organism-based; set-up: dose 1 mg/kg

Row | SMILES | Papp [1] | Fa [2] | fraction unbound [3] | Papp [4] | Papp [5] | IC50 (Acetylcholinesterase) | also measured
1 | C#CCN(Cc1ccc(O)c2ncccc12)CC1CCN(Cc2ccccc2)CC1 | 32.6 ×10⁻⁶ cm/s | 96.8% | 0.236 | 499 ×10⁻⁶ cm/s | 5.23 ×10⁻⁶ cm/s |  | 
2 | C#CCN(Cc1ccc(O)c2ncccc12)C1CCN(Cc2ccccc2)CC1 | 35.1 ×10⁻⁶ cm/s | 96.8% | 0.273 | 447 ×10⁻⁶ cm/s | 4.57 ×10⁻⁶ cm/s | ≥ 100 µM | IC50 [6]: ≥ 100 µM; IC50 [7]: ≥ 100 µM; IC50 (Cholinesterase): ≥ 100 µM
3 | C#CCN(Cc1ccc(O)c2ncccc12)C(C#N)CCC1CCN(Cc2ccccc2)CC1 (racemic) | 30.6 ×10⁻⁶ cm/s | 97% | 0.2 | 418 ×10⁻⁶ cm/s | 5.44 ×10⁻⁶ cm/s | 1.8 µM | viability at 3 µM [8]: 94.8%; inhibition (INH) [9]: Dose-dependent effect; Activity [10]: 0.65 mole fraction; Activity [11]: 0.5 mole fraction; inhibition [12]: Active; viability at 10 µM [13]: 94.4%; Activity [14]: 0.65 mole fraction; IC50 [15]: 8.3 µM; Activity (Mus musculus [16]): Active; inhibition (INH) [17]: Dose-dependent effect; IC50 [18]: 3.8 µM; viability at 1000 µM [19]: 51.5%; viability at 30 µM [20]: 92.4%; viability at 300 µM [21]: 71.4%; viability at 1 µM [22]: 98.4%; viability at 100 µM [23]: 85.6%; inhibition (INH) [24]: Active; inhibition (INH) [25]: Active; IC50 (Cholinesterase): 1.6 µM; Activity (Mus musculus [26]): inactive
4 | C#CCN(Cc1ccc(O)c2ncccc12)C(C#N)CC1CCN(Cc2ccccc2)CC1 (racemic) | 32.2 ×10⁻⁶ cm/s | 96.9% | 0.216 | 375 ×10⁻⁶ cm/s | 5.2 ×10⁻⁶ cm/s |  | 
5 | C#CCN(C)[C@H](C)Cc1ccccc1 [SELEGILINE] |  |  |  |  |  | ≥ 500 µM | 
6 | C#CCN(C)CCCOc1ccc(Cl)cc1Cl [CLORGILINE] |  |  |  |  |  | ≥ 500 µM | IC50 (Cholinesterase): ≥ 500 µM
7 | C#CCN(C)Cc1ccc(O)c2ncccc12 | 42.9 ×10⁻⁶ cm/s | 95.9% | 0.31 | 250 ×10⁻⁶ cm/s | 4.29 ×10⁻⁶ cm/s | ≥ 100 µM | IC50 [6]: 1.5 µM; IC50 [7]: 0.057 µM
8 | C#CCN(CCCC1CCN(Cc2ccccc2)CC1)Cc1ccc(O)c2ncccc12 | 30.2 ×10⁻⁶ cm/s | 96.9% | 0.226 | 624 ×10⁻⁶ cm/s | 5.41 ×10⁻⁶ cm/s |  | 
9 | C#CCN(CCC1CCN(Cc2ccccc2)CC1)Cc1ccc(O)c2ncccc12 | 31.3 ×10⁻⁶ cm/s | 96.9% | 0.229 | 559 ×10⁻⁶ cm/s | 5.44 ×10⁻⁶ cm/s |  | 
10 | COc1cc2c(cc1OC)C(=O)C(CC1CCN(Cc3ccccc3)CC1)C2 (configuration not stated) [DONEPEZIL] |  | 98% | 0.154 |  |  |  | viability at 3 µM [8]: 97%; viability at 10 µM [13]: 92.4%; Activity (Mus musculus [27]): Active; viability at 1000 µM [19]: 40.9%; viability at 30 µM [20]: 83.5%; viability at 300 µM [21]: 53.4%; Activity (Mus musculus [28]): inactive; viability at 1 µM [22]: 98.6%; viability at 100 µM [23]: 80%
11 | C#CCN(Cc1ccc(O)c2ncccc12)C(C#N)C1CCN(Cc2ccccc2)CC1 (racemic) | 34.8 ×10⁻⁶ cm/s | 96.8% | 0.197 | 336 ×10⁻⁶ cm/s | 4.93 ×10⁻⁶ cm/s |  | 

— ChEMBL document CHEMBL3286171 (Eur J Med Chem, 2014)
